Results from ChEMBL document CHEMBL1137414, “3'-Substituted 7-halogenoindirubins, a new class of cell death inducing agents” (J Med Chem, 2006).

Tests used:
F1 (hepatoma cell line) = assay: Survival of mouse F1 cells after 48 hrs by MTS reduction assay; settings: F1
SH-SY5Y [1] = assay: Survival of human SH-SY5Y cells after 48 hrs by MTS reduction assay; assay type: functional, cell-based
A549 = assay: Survival of human A549 cells after 48 hrs by MTS reduction assay; assay type: functional, cell-based
BP8 = assay: Survival of […] AhR -/- BP8 cells after 48 hrs by MTS reduction assay; assay type: functional, cell-based
SH-SY5Y [2] = assay: Death of human SH-SY5Y cells in absence of 20 uM Q-VD-OPh by MTS reduction assay; assay type: functional, cell-based; settings: read-out: IC50
HCT-116 = assay: Survival of human HCT116 cells after 48 hrs by MTS reduction assay; assay type: functional, cell-based
Outline: (§1)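 Viability read by MTS reduction. IC50 taken from dose-response curves, triplicate measurements. HCT116 grown in McCoy's 5A with 10% FCS. MDA-MB-231 grown in DMEM with 10% FCS and seeded at 7500 cells/well.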

SH-SY5Y [3] = assay: Survival of human SH-SY5Y cells after 24 hrs by MTS reduction assay; assay type: functional, cell-based
SH-SY5Y [4] = assay: Death of human SH-SY5Y cells at 25 uM after 48 hrs by LDH release assay; assay type: functional
Outline: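 SH-SY5Y human neuroblastoma cells were grown in DMEM with 2 mM L-glutamine, antibiotics and 10% FCS at 37 °C under 5% CO2. […] Lactate dehydrogenase release was measured 48 h after addition and expressed as percent cell death.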

PC-3 = assay: Survival of human PC3 cells after 48 hrs by MTS reduction assay; assay type: functional, cell-based
MDA-MB-231 = assay: Survival of human MDA-MB-231 cells after 48 hrs by MTS reduction assay; assay type: functional, cell-based
Outline: as §1

HT-29 = assay: Survival of human HT29 cells after 48 hrs by MTS reduction assay; assay type: functional, cell-based; settings: ht-29
[5] = biological target: Cyclin-dependent kinase 5/CDK5 activator 1 (Homo sapiens, UniProt Q00535+Q15078); assay: (§2) Inhibition of mammalian CDK5/p25; assay type: protein-complex assay
Outline: (§3)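 Recombinant CDK5 and p25, each expressed in E. coli as GST fusions and affinity-purified on glutathione agarose, mixed in equal amounts. Phosphate incorporation onto P81 paper read by scintillation counting, blank subtracted. Activity taken as % of uninhibited. IC50 from dose-response curves.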

SH-SY5Y [6] = assay: Survival of human SH-SY5Y cells at 25 uM by MTS reduction assay; assay type: functional, cell-based
Outline: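 Viability was read by MTS reduction and expressed as percent of untreated cells, as the average ± SE of three independent measurements, representative of two independent experiments.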

HEK293 = assay: Survival of human HEK293 cells after 48 hrs by MTS reduction assay; assay type: functional, cell-based
Huh-7 = assay: Survival of human Huh7 cells after 48 hrs by MTS reduction assay; assay type: functional, cell-based
[7] = Survival of mouse F1 cells after 48 hrs by MTS reduction assay; settings: Mus musculus, F1, 48 h
[8] = Inhibition of starfish CDK1/cyclin B in presence of 15 uM ATP; design: species or system Marthasterias glacialis
[9] = biological target: Cyclin-dependent kinase 5/CDK5 activator 1 (Homo sapiens, UniProt Q00535); assay: as §2; assay type: protein-complex assay
Outline: as §3

SH-SY5Y [10] = assay: Death of human SH-SY5Y cells in presence of 20 uM Q-VD-OPh by MTS reduction assay; assay type: functional, cell-based

Chain of Cyclin-dependent kinase 5/CDK5 activator 1 (Homo sapiens, UniProt Q00535) (Q00535 whole entry): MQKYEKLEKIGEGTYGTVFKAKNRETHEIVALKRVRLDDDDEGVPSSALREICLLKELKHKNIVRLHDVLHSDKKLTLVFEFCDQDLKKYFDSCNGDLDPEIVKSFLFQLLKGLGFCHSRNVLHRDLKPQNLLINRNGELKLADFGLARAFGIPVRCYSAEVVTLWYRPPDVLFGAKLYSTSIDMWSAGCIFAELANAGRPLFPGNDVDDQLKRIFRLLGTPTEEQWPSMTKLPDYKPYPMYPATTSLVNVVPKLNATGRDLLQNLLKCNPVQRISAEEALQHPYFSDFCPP
Chain of Cyclin-dependent kinase 5/CDK5 activator 1 (Homo sapiens, UniProt Q00535) (Q15078 whole entry, further chain): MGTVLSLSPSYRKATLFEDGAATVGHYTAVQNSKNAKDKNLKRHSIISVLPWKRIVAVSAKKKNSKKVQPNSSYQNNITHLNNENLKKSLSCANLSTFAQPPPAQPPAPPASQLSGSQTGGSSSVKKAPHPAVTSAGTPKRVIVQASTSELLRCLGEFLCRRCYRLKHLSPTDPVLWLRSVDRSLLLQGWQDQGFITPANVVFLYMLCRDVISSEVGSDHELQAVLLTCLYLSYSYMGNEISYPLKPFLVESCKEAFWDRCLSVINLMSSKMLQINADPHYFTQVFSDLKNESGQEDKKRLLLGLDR
Chain of Cyclin-dependent kinase 5/CDK5 activator 1 (Homo sapiens, UniProt Q00535+Q15078) (Q00535 whole entry, the tested form may be a part): as the sequence (Q00535 whole entry) above
Chain of Cyclin-dependent kinase 5/CDK5 activator 1 (Homo sapiens, UniProt Q00535+Q15078) (Q15078 whole entry, the tested form may be a part): as the sequence (Q15078 whole entry, further chain) above

SMILES | IC50 (F1 (hepatoma cell line)) [µM] | IC50 (SH-SY5Y [1]; sh-sy5y) [µM] | IC50 (A549; a549) [µM] | IC50 (BP8; bp8) [µM] | IC50 (SH-SY5Y [2]; sh-sy5y) [µM] | IC50 (HCT-116; hct-116) [µM] | IC50 (SH-SY5Y [3]; sh-sy5y) [µM] | Activity (SH-SY5Y [4]) [%] | IC50 (PC-3; pc-3) [µM] | IC50 (HT-29) [µM] | Survival (SH-SY5Y [6]) [%] | IC50 (HEK293; hek293) [µM] | IC50 (Huh-7; huh-7) [µM] | IC50 (SH-SY5Y [1]; Homo sapiens, SH-SY5Y, 48 h) [µM] | IC50 (BP8; Mus musculus, BP8, 48 h) [µM] | IC50 (SH-SY5Y [3]; Homo sapiens, SH-SY5Y, 24 h) [µM] | IC50 [8] [µM] | IC50 (PC-3; Homo sapiens, PC-3, 48 h) [µM] | IC50 (MDA-MB-231; Homo sapiens, MDA-MB-231, 48 h) [µM] | IC50 [9] [µM] | other results
CN(C)CCO/N=C1/C(c2c(O)[nH]c3c(Br)cccc23)=Nc2ccccc21 | 5.5 | 2 | 21.8 | 19.5 | 1.5 | 6.5 | 4.1 | 86 | 27.2 | 21.8 | 1 | 14.4 | 19.6 | – | – | – | – | – | – | – | IC50 (MDA-MB-231; mda-mb-231): 26.4 µM; IC50 [5]: > 10 µM
CN(C)CCO/N=C1/C(c2c(O)n(C)c3c(Br)cccc23)=Nc2ccccc21.Cl | – | – | – | – | 11 | – | – | 80 | – | – | 4 | – | – | 9 | 19 | 21 | > 10 | 25 | 17.8 | > 10 | IC50 [7]: 5.4 µM; IC50 (A549; Homo sapiens, A549, 48 h): 20.8 µM; IC50 (HCT-116; Homo sapiens, HCT-116, 48 h): 15.7 µM; IC50 (HEK293; Homo sapiens, HEK293, 48 h): 18.8 µM; IC50 (Huh-7; Homo sapiens, Huh-7, 48 h): 18 µM
CN(C)CCO/N=C1/C(c2c(O)[nH]c3c(Br)cccc23)=Nc2ccccc21.Cl | 1.7 | – | 5.8 | – | – | 2 | – | 84 | – | 2.4 | 5 | 3 | – | 1 | > 30 | 2.1 | > 10 | 15 | 18.8 | > 10 | IC50 (SH-SY5Y [10]; Homo sapiens, SH-SY5Y): > 25 µM; IC50 (SH-SY5Y [2]; Homo sapiens, SH-SY5Y): 1.1 µM; IC50 (Huh-7; Homo sapiens, Huh-7, 48 h): 11.2 µM
Cl.Cl.Oc1[nH]c2c(Br)cccc2c1C1=Nc2ccccc2/C1=N\OCCN1CCNCC1 | – | – | – | – | – | – | – | 100 | – | 1.9 | – | 1.9 | 2 | 6 | 5.4 | 6 | > 10 | 6 | 5.1 | > 10 | IC50 [7]: 1.4 µM; IC50 (A549; Homo sapiens, A549, 48 h): 6 µM; IC50 (SH-SY5Y [10]; Homo sapiens, SH-SY5Y): 6.8 µM; IC50 (SH-SY5Y [2]; Homo sapiens, SH-SY5Y): 6.2 µM; IC50 (HCT-116; Homo sapiens, HCT-116, 48 h): 5.1 µM; viability at 25 µM (SH-SY5Y [6]; Homo sapiens, SH-SY5Y, read-out: Survival): 3%
Cn1c(O)c(C2=Nc3ccccc3/C2=N\OCCN2CCCC2)c2cccc(Br)c21 | 5.6 | 5 | 21 | 18.8 | 6.1 | 13.6 | 7.8 | 78 | 21.6 | 19.8 | 15 | 21.4 | 18.8 | – | – | – | – | – | – | – | IC50 (SH-SY5Y [10]; sh-sy5y): > 25 µM; IC50 (MDA-MB-231; mda-mb-231): 26.8 µM; IC50 [5]: > 10 µM
